This is an account of results in ChEMBL document CHEMBL4811236, “New class of hantaan virus inhibitors based on conjugation of the isoindole fragment to (+)-camphor or (-)-fenchone hydrazonesv” (Bioorg Med Chem Lett, 2021).

A word on the CC50: it is the concentration at which the toxic effect on the cells reaches its halfway point. By IC50 is commonly meant the concentration needed to halve the response being measured. A word on the EC50: it is the concentration giving half of the maximal effect.

Data set [1] in a line: Cytotoxicity against MDCK cells by MTT assay. The conditions noted are these: dog. It is filed as cell-based, Canis lupus familiaris. Background: Formazan colour is commonly taken as a measure of viable cells.
A short description of data set [2]: Selective index, ratio of CC50 for HEK293T cells to IC50 for antiviral activity against pseudotyped recombinant vesicular stomatitis virus delta G Gn-Gc infected HEK293T cells. In kind it is toxicity. As to conditions: human, read-out: Ratio CC50/IC50; call rule not given here. Summed up:
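Selectivity index was calculated as CC50 (HEK293T, 72 h exposure) divided by IC50 against rVSV-ΔG-Gn-Gc pseudovirus in HEK293T cells.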

The subject of data set [3] is Orthohantavirus hantanense. The data set is described as follows: Antiviral activity against Hantaan 76-118 pseudovirus infected in MDCK cells assessed as reduction in virus replication incubated for 48 hrs by luminescence assay. In kind it is functional, organism-based.
The nature of data set [4]: Cytotoxicity against human HEK293T cells measured after 72 hrs by MTT assay. In kind it is cell-based, HEK-293T. Summed up: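 HEK293T cells were exposed to compounds for 72 h. CC50 was the concentration causing 50% cell death, reported as M ± I95, n = 3.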
The nature of data set [5]: Selective index, ratio of CC50 for MDCK cells to IC50 for Hantaan 76-118. In kind it is toxicity. As to conditions: dog, read-out: Ratio CC50/IC50.
In data set [6] the test system is Vesicular stomatitis virus. The experiment in a line: Antiviral activity against pseudotyped recombinant vesicular stomatitis virus delta G Gn-Gc infected HEK293T cells assessed as reduction in virus replication incubated for 48 hrs by luminescence assay. In kind it is functional, organism-based. As to conditions: HEK-293T. Summed up: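 Gn-Gc-pseudotyped VSV-ΔG particles were made by transfecting HEK293T cells with a Hantaan 76–118 Gn-Gc plasmid, adding VSV-ΔG-G after 48 h, and harvesting the supernatant 48 h later. Pseudovirus (500,000 RLU) was preincubated with a range of compound concentrations for 1 h, then a HEK293T cell suspension was added. IC50 reported as M ± I95, n = 3.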

Data set [7] relates to Orthohantavirus hantanense. The data set is described as follows: Antiviral activity against HTNV strain 76-118 infected african green monkey Vero E6 cells measured after 3 days by plaque-formation assay. It is filed as functional, organism-based. The conditions noted are these: 76-118, Vero C1008, 72 h.
Where [8] appears, read: Orthohantavirus hantanense, 76-118, MDCK, 48 h, read-out: IC50.

SMILES strings stand for the structures.

In data set [1], `CSc1nc2[nH]nc([N+](=O)[O-])c(=O)n2n1` registered a CC50 at 336 h of 368 µM. Besides, the selectivity ratio was determined as 4 in data set [2] and 26 in data set [5]. Besides, the IC50 in data set [3] (setting [8]) worked out at 14 µM; in data set [6], 408 µM. In data set [4], the CC50 at 72 h came to 1510 µM.
`CC1(C)[C@@H]2CC[C@@]1(C)/C(=N/NC(=O)c1ccccc1)C2` returned a CC50 at 336 h in data set [1] greater than 150 µM. In addition, the IC50 result was “Not Active” in data set [3] (mdck) and 780 µM in data set [6]. This molecule also had a CC50 at 72 h in data set [4] of 1100 µM.
Take `CC1(C)[C@@H]2CC[C@@]1(C)/C(=N/NC(=O)c1cccc3c1C(=O)N(Cc1ccccc1)C3)C2`: the CC50 at 336 h in data set [1] is greater than 300 µM. In addition, in data set [3] (mdck), the IC50 result is listed as “Not Active”.
Take `O=c1c2ncn([C@@H]3O[C@H](CO)[C@@H](O)[C@H]3O)c2ncn1-c1cccc(F)c1`: the EC50 in data set [7] turned out to be 94 µM.
Molecule `CCN1CC23C=CC(O2)C(C(=O)N/N=C2\C[C@H]4CC[C@]2(C)C4(C)C)C3C1=O` (mixture of isomers) returned a half-maximal cytotoxic concentration (CC50) at 336 h in data set [1] of 250 µM. Further, the IC50 result in data set [3] (mdck) was “Not Active”; in data set [6] it was 790 µM. The same molecule returned a CC50 at 72 h in data set [4] of 1070 µM.
As to `CC12C=CC3(CN(Cc4ccccc4)C(=O)C3C1C(=O)N/N=C1\C[C@H]3CC[C@]1(C)C3(C)C)O2` (mixture of isomers), the cytotoxic concentration (CC50) at 336 h in data set [1] was 245 µM. Also, the selectivity ratio in data set [2] stood at 2; in data set [5], 7. Besides, the IC50 was 33 µM in data set [3] (setting [8]) and 147 µM in data set [6]. In data set [4], this molecule returned a CC50 at 72 h of 335 µM.
For `COCCN1CC23C=CC(O2)C(C(=O)N/N=C2\C[C@H]4CC[C@]2(C)C4(C)C)C3C1=O` (mixture of isomers), in data set [1], the midpoint of cytotoxicity, the CC50 at 336 h, lay at 250 µM. The figures for the IC50 entry in data set [3] (mdck) and in data set [6] were “Not Active” and greater than 800 µM, respectively. Besides, the CC50 at 72 h in data set [4] worked out at 1030 µM.
In turn, `CC12C=CC3(CN(c4ccccc4)C(=O)C3C1C(=O)N/N=C1\C[C@H]3CC[C@]1(C)C3(C)C)O2` (mixture of isomers) showed a CC50 at 336 h in data set [1] of 142 µM. Also, the selectivity ratio in data set [2] is 4; in data set [5], 10. Also, the IC50 is 14 µM in data set [3] (setting [8]) and 96 µM in data set [6]. The CC50 at 72 h in data set [4] stood at 448 µM.
`COc1ccc(N2CC34C=CC(C)(O3)C(C(=O)N/N=C3\C[C@H]5CC[C@]3(C)C5(C)C)C4C2=O)cc1` (mixture of isomers): in data set [1], half-maximal cytotoxicity (CC50 at 336 h) was put at 120 µM. The IC50 in data set [3] (setting [8]) came out at 19 µM. In addition, in data set [5], the selectivity ratio came out at 6.
For the molecule `CC1(C)[C@@H]2CC[C@@]1(C)/C(=N/NC(=O)C1C3C=CC4(CN(Cc5ccccc5)C(=O)C14)O3)C2` (mixture of isomers), the CC50 at 336 h in data set [1] was 250 µM. In addition, the IC50 entry in data set [3] (mdck) was “Not Active”; in data set [6], 750 µM. Also, in data set [4], the cytotoxic concentration (CC50) at 72 h was determined as 860 µM.
Turning to `COc1ccc(N2CC34C=CC(C)(O3)C(C(=O)N/N=C3\C(C)(C)[C@H]5CC[C@]3(C)C5)C4C2=O)cc1` (mixture of isomers), half-maximal cytotoxicity in data set [1] (CC50 at 336 h) was put at 292 µM. Moreover, the values for the selectivity ratio in data set [2] and in data set [5] were 2 and 9, respectively. In addition, the IC50 in data set [3] (setting [8]) stood at 30 µM; in data set [6], 74 µM. In data set [4], the CC50 at 72 h amounted to 152 µM.
`CC12C=CC3(CN(c4ccc(Br)cc4)C(=O)C3C1C(=O)N/N=C1\C[C@H]3CC[C@]1(C)C3(C)C)O2` (mixture of isomers) registered a CC50 at 336 h in data set [1] of 78 µM. For the same molecule, the IC50 result in data set [3] (mdck) was “Not Active”; in data set [6], 120 µM. In data set [4], this molecule showed a CC50 at 72 h of 175 µM.
`CC12C=CC3(CN(c4ccccc4)C(=O)C3C1C(=O)N/N=C1\CC3CCC1C3)O2` (mixture of isomers): in data set [1], half-maximal cytotoxicity (CC50 at 336 h) was put at 269 µM. Besides, the IC50 in data set [3] (setting [8]) was determined as 28 µM. Also, the selectivity ratio in data set [5] was 9.
The matching figures for `CCC12C=CC3(CN(c4ccccc4)C(=O)C3C1C(=O)N/N=C1\C(C)(C)[C@H]3CC[C@]1(C)C3)O2` (mixture of isomers): 120 µM, 40 µM and 3.
`CC12C=CC3(CN(c4ccc(Br)cc4)C(=O)C3C1C(=O)N/N=C1\C(C)(C)[C@H]3CC[C@]1(C)C3)O2` (mixture of isomers) had a CC50 at 336 h in data set [1] of 80 µM. Further, the IC50 entry in data set [3] (mdck) is “Not Active”; in data set [6] it was 65 µM. This molecule gave a CC50 at 72 h in data set [4] of 78 µM.
`CC12C=CC3(CN(CCc4ccccc4)C(=O)C3C1C(=O)N/N=C1\C[C@H]3CC[C@]1(C)C3(C)C)O2` (mixture of isomers): the CC50 at 336 h in data set [1] came to 195 µM. For the same molecule, the selectivity ratio is 3 in data set [2] and 4 in data set [5]. For the same molecule, the IC50 is 42 µM in data set [3] (setting [8]) and 69 µM in data set [6]. The same molecule yielded a CC50 at 72 h in data set [4] of 216 µM.
For the molecule `CCCCN1CC23C=CC(C)(O2)C(C(=O)N/N=C2\C[C@H]4CC[C@]2(C)C4(C)C)C3C1=O` (mixture of isomers), the CC50 at 336 h in data set [1] stood at 246 µM. In addition, the IC50 in data set [3] (setting [8]) came out at 26 µM. Also, the selectivity ratio in data set [5] is 9.
With `CC1(C)[C@@H]2CC[C@@]1(C)/C(=N/NC(=O)C1C3OC4(CN(c5ccccc5)C(=O)C14)C1OC31)C2` (mixture of isomers), in data set [1], the CC50 at 336 h is 195 µM. Moreover, the selectivity ratio in data set [2] and in data set [5] was 5 in each case. The concentration for half-maximal inhibition (IC50) came out at 37 µM in data set [3] (setting [8]) and 195 µM in data set [6]. The half-maximal cytotoxic concentration (CC50) at 72 h in data set [4] was found to be 1040 µM.
Take `CC12CCC3(CN(c4ccccc4)C(=O)C3C1C(=O)N/N=C1\C[C@H]3CC[C@]1(C)C3(C)C)O2` (mixture of isomers): the CC50 at 336 h in data set [1] was 130 µM. Further, the selectivity ratio was found to be 3 in data set [2] and 6 in data set [5]. The IC50 was determined as 20 µM in data set [3] (setting [8]) and 375 µM in data set [6]. Further, it took 1450 µM to reach half-maximal cytotoxicity in data set [4] (CC50 at 72 h).
In data set [1], `CC12C=CC3(CN(c4ccccc4)C(=O)C3C1C(=O)N/N=C1\C(C)(C)[C@H]3CC[C@]1(C)C3)O2` (mixture of isomers) showed a CC50 at 336 h of 1060 µM. The selectivity ratio came to 3 in data set [2] and 140 in data set [5]. The half-inhibitory concentration (IC50) worked out at 7.6 µM in data set [3] (setting [8]) and 431 µM in data set [6]. In data set [4], this molecule gave a CC50 at 72 h of 1180 µM.
Consider `CC(C)N1CC23C=CC(C)(O2)C(C(=O)N/N=C2\C[C@H]4CC[C@]2(C)C4(C)C)C3C1=O` (mixture of isomers), for which half-maximal cytotoxicity in data set [1] (CC50 at 336 h) was put at 250 µM. In addition, the selectivity ratio in data set [2] is 5; in data set [5], 3. Besides, the IC50 in data set [3] (setting [8]) worked out at 92 µM; in data set [6], 468 µM. The CC50 at 72 h in data set [4] was greater than 2500 µM.
The molecule `NC(=O)c1ncn([C@@H]2O[C@H](CO)[C@@H](O)[C@H]2O)n1` [RIBAVIRIN] showed a CC50 at 336 h in data set [1] of 20 µM. Moreover, the IC50 result in data set [3] (mdck) is recorded as “Not Active”.
